Measurements as given in PMC3207488 (Bioorganic & medicinal chemistry, 2011).
Where two headings read alike, the source gives them in different places. Each block holds one molecule with its values, some of them ahead of it.

Columns and labels:
[1] = test system: various human cancer cell lines; details: natural callophycin A; cited from earlier work
MCF7 breast cancer cells = assay: SRB assay: MCF7 cell proliferation; assay type: cell-based; details: for viability at 50 µM: Homo sapiens, MCF7, 72 h, read-out: SRB assay % surv.; for SRB assay % surv.: MCF7 cells, 72 h
In short: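 MCF7 cells (1 × 10^4 per well) plated with test compound, 72 h at 37°C, 5% CO2. Fixed in 10% TCA for 30 min, stained with 0.4% SRB in 1% acetic acid for 30 min, then washed with 1% acetic acid. Bound dye dissolved in 10 mM Tris (pH 10.0) and A515 read. Survival given as % of vehicle-treated controls.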

[2] = test system: TNF-α-induced NFκB activity; assay: NFκB luciferase assay; assay type: cell-based, human; details: for inhibition at 50 µM: HEK293, read-out: NFκB % inhib.; for NFκB % inhib.: 50 μM
In short: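 HEK293 line carrying a chromosomally integrated luciferase reporter driven by the NFκB response element. Cells incubated 6 h with TNFα plus test compound, then luciferase activity read. Inhibition expressed as % relative to TNFα-treated control. IC50 from dose-response of five serial dilutions, mean of two experiments.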

[3] = test system: Human embryonic kidney cells 293; assay: Cell survival in the NFκB assay; assay type: cell-based; details: for viability at 50 µM: Homo sapiens, HEK293, 6 h, read-out: NFκB % surv.; for NFκB % surv.: 50 μM, 293 cells
aromatase (CYP19) = molecular target: T1, aromatase (CYP19) (Homo sapiens, UniProt P11511); assay: Aromatase assay; assay type: biochemical; details: for inhibition at 50 µM: read-out: Aromatase % inhib., 50 μM; for inhibition at 50 µM / Aromatase % inhib.: vs vehicle-treated controls; for Aromatase % inhib.: 50 μM
T1 sequence (P11511 1-503): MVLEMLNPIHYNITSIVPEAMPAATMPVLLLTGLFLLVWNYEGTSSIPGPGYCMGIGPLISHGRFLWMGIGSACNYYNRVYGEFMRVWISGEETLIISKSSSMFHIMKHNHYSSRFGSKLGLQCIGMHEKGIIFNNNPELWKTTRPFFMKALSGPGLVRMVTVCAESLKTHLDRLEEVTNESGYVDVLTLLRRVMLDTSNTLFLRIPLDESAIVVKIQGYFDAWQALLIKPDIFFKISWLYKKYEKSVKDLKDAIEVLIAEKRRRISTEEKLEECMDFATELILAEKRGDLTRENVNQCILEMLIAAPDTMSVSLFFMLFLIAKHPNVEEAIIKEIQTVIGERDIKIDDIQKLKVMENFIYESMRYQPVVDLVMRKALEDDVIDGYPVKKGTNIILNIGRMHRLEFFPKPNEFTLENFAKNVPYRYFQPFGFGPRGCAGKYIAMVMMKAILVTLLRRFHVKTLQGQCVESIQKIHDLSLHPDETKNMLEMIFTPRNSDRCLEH

[4] = test system: quinone reductase 1 (QR1); assay: QR1 induction in cell culture; assay type: cell-based, murine; details: 50 μM; Hepa 1c1c7 cells
In short: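 Hepa 1c1c7 murine hepatoma cells. QR1 measured by NADPH-dependent, menadiol-mediated reduction of MTT to blue formazan, with protein determined by crystal violet staining of identical plates. Specific activity given as nmol formazan/mg protein/min. IR is the ratio of treated to DMSO-control specific activity. CD (concentration doubling activity) derived by dose-response for IR >2.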

RAW 264.7 cells = assay: Cell survival in the nitrite assay; assay type: cell-based, murine; details: for viability at 50 µM: Mus musculus, RAW264.7, 20 h, read-out: Nitrite assay % surv.; for Nitrite assay % surv.: 50 μM, RAW 264.7 cells
In short: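 RAW 264.7 cells held 24 h at 37°C, 5% CO2, then given serially diluted test compound for 15 min. LPS (1 μg/mL) or no LPS added for a further 20 h. Viability assessed by SRB protein staining under the same conditions as the nitrite assay, as % survival versus vehicle-treated controls.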

[5] = test system: Hepa 1c1c7 murine hepatoma cells; assay: Cell survival in the QR1 assay; assay type: cell-based; details: for viability at 50 µM: Mus musculus, Hepa-1c1c7, read-out: QR1 % surv.; for QR1 % surv.: 50 μM, cell survival in comparison with vehicle-treated controls
[6] = test system: nitric oxide (NO) production in LPS-stimulated RAW 264.7 murine macrophage cells; assay: Nitrite assay: NO production in LPS-stimulated RAW 264.7 cells; assay type: cell-based

Molecule: O=C(O)C1Cc2c([nH]c3ccccc23)CN1Cc1ccc(O)cc1 (stereo not shown) [callophycin A, Callophycin A]
antiproliferative effects [1]: low micromolar concentrations
inhibition of MCF7 cell proliferation (in words) (MCF7 breast cancer cells; 50 μM): didn’t show the inhibitory activity

Molecule: O=C(O)[C@H]1Cc2c([nH]c3ccccc23)CN1 [Compound 1b, 1,2,3,4-tetrahydro-β-carboline-3-carboxylic acid]
inhibition at 50 µM ([2]; Homo sapiens): -72.5%

Molecule: CC(C)COC(=O)N1Cc2[nH]c3ccccc3c2C[C@H]1C(=O)O [Compound 7b, (S)-2-(Isobutoxycarbonyl)-2,3,4,9-tetrahydro-1H-pyrido[3,4-b]indole-3-carboxylic acid]
viability at 50 µM (MCF7 breast cancer cells): 105%
viability at 50 µM [3]: 138%
inhibition at 50 µM ([2]; Homo sapiens): 42.6%
IC50 (aromatase (CYP19)): 72 µM
inhibition at 50 µM (aromatase (CYP19)): 40%
QR1 IR (induction ratio) [4]: 1.8
viability at 50 µM (RAW 264.7 cells): 137%
viability at 50 µM [5]: 94.2%

Molecule: O=C(O)[C@@H]1Cc2c([nH]c3ccccc23)CN1Cc1ccc(O)cc1 [Compound 12a, (S)-Callophycin A]
inhibition at 50 µM (aromatase (CYP19)): > 50%

Molecule: COC(=O)[C@@H]1Cc2c([nH]c3ccccc23)CN1C(=O)NC(C)C [Compound 6b, (S)-Methyl 2-(isopropylcarbamoyl)-2,3,4,9-tetrahydro-1H-pyrido[3,4-b]indole-3-carboxylate]
inhibition at 50 µM (aromatase (CYP19)): > 50%

Molecule: (R)-2-(Isobutoxycarbonyl)-2,3,4,9-tetrahydro-1H-pyrido[3,4-b]indole-3-carboxylic acid [Compound 7d]
SRB assay % surv. (MCF7 breast cancer cells; 50 μM): 97.4%
Nitrite assay % inhib. ([6]; 50 μM): 1.5%
NFκB % surv. [3]: 264.3%
NFκB % inhib. ([2]; TNFα-treated 293 cells): 46.1%
Aromatase % inhib. (aromatase (CYP19)): 36.3%
QR1 IR (induction ratio) [4]: 1.5
Nitrite assay % surv. (RAW 264.7 cells): 134.4%
QR1 % surv. [5]: 87.5%

Now from value to molecule, other results behind:

NFκB % inhib. ([2]; TNFα-treated 293 cells): 91.6%
IC50 ([2]; read-out: NFκB IC50, TNFα-treated 293 cells): 4.8 µM
Aromatase % inhib. (aromatase (CYP19)): 31.7%
Molecule: (R)-2-Isobutyl 3-methyl 3,4-dihydro-1H-pyrido[3,4-b]indole-2,3(9H)-dicarboxylate [Compound 3d]
SRB assay % surv. (MCF7 breast cancer cells; 50 μM): 72.0%
IC50 ([6]; read-out: Nitrite assay IC50): 2800 nM
NFκB % surv. [3]: 112.3%
QR1 IR (induction ratio) [4]: 1.1
Nitrite assay % surv. (RAW 264.7 cells): 92.6%
QR1 % surv. [5]: 78.8%

inhibition at 50 µM (aromatase (CYP19)): > 50%
Molecule: C=CCOC(=O)N1Cc2[nH]c3ccccc3c2C[C@H]1C(=O)OC [Compound 3a, (S)-2-Allyl 3-methyl 3,4-dihydro-1H-pyrido[3,4-b]indole-2,3(9H)-dicarboxylate]

IC50 ([2]; Homo sapiens, HEK293, read-out: NFκB IC50): 16.2 µM
IC50 (aromatase (CYP19)): 64.5 µM
inhibition at 50 µM (aromatase (CYP19)): 41.5%
Molecule: COC(=O)[C@@H]1Cc2c([nH]c3ccccc23)CN1C(=O)OCC(C)C [Compound 3b, (S)-2-Isobutyl 3-methyl 3,4-dihydro-1H-pyrido[3,4-b]indole-2,3(9H)-dicarboxylate]
viability at 50 µM (MCF7 breast cancer cells): 76.7%
viability at 50 µM [3]: 95.6%
inhibition at 50 µM ([2]; Homo sapiens): 59.8%
QR1 IR (induction ratio) [4]: 1.7
viability at 50 µM (RAW 264.7 cells): 105%
viability at 50 µM [5]: 88.3%
